Assay results from ChEMBL document CHEMBL1150767, “4-N-, 4-S-, and 4-O-chloroquine analogues: influence of side chain length and quinolyl nitrogen pKa on activity vs chloroquine resistant malaria” (J Med Chem, 2008).

How the values were obtained:
Plasmodium falciparum [1] = test: Antimalarial activity against chloroquine-sensitive Plasmodium falciparum HB3 after 72 hrs by SYBR green assay; type: functional, organism-based; details: HB3, 72 h
Procedure, shortened: (§1)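 Sorbitol-synchronized P. falciparum cultures (>95% rings) at 0.5% parasitemia, 1% hematocrit final, exposed to drug dilutions in complete medium 72 h at 37°C; SYBR Green I added, 1 h at 37°C, fluorescence read at 530 nm (490 nm excitation). Each dilution in triplicate; IC50 averaged over at least two separate assays.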

Plasmodium falciparum [2] = test: Antimalarial activity against chloroquine-resistant Plasmodium falciparum Dd2 after 72 hrs by SYBR green assay; type: functional, organism-based; details: Dd2, 72 h; procedure, shortened: as §1
Plasmodium falciparum [3] = test: Selectivity for chloroquine-resistant Plasmodium falciparum Dd2 over chloroquine-sensitive Plasmodium falciparum HB3 as IC50 ratio by SYBR green assay; type: functional
Plasmodium falciparum [4] = test: Antimalarial activity against chloroquine-sensitive Plasmodium falciparum GCO3 after 72 hrs by SYBR green assay; type: functional, organism-based; details: GCO3, 72 h; procedure, shortened: as §1
Plasmodium falciparum [5] = test: Antimalarial activity against chloroquine-resistant Plasmodium falciparum FCB after 72 hrs by SYBR green assay; type: functional, organism-based; procedure, shortened: as §1
Plasmodium falciparum [6] = test: Selectivity for chloroquine-resistant Plasmodium falciparum FCB over chloroquine-sensitive Plasmodium falciparum GCO3 as IC50 ratio by SYBR green assay; type: functional
Plasmodium falciparum [7] = test: Selectivity for chloroquine-resistant Plasmodium falciparum Indochina I over chloroquine-sensitive Plasmodium falciparum Haiti 135 as IC50 ratio by [3H]hypoxanthine uptake; type: functional
[8] = Binding affinity to mu dimeric heme in aqueous solution at pH 7.5
Procedure, shortened: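 Hemin first converted to μ-oxo dimer in mild alkaline solution, then titrated to pH 7.5 with Hepes buffer. Heme titrated with increasing drug (0 – 50 μM); absorbance at 402 nm recorded after each addition. Solvent-only titration served as control. Ka derived from ΔAbs402 plots by Scatchard analysis.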

[9] = Inhibition of haemozoin formation at pH 5.2 after 18 hrs; type: functional
Procedure, shortened: (§2)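 Cell-free β-hematin formation in 1 mL containing lecithin (2 μg/ml final), hematin (100 μM final), 0.1 M HCl, propionate buffer at stated pH, and drug (0-1000 μM). Triplicates shaken at 37°C for 18 h. Pellets washed with pH 9.0 bicarbonate to remove uncrystallized heme, dried, dissolved in 0.1 M NaOH, and quantified by absorbance at 402 nm against a heme calibration curve.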

[10] = Inhibition of haemozoin formation at pH 5.6 after 18 hrs; type: functional; procedure, shortened: as §2
Plasmodium falciparum [11] = test: Drug accumulation in digestive vacuole of chloroquine-resistant Plasmodium falciparum assessed as vacuolar accumulation ratio at pH 5.2; type: ADME, organism-based
Procedure, shortened: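 Calculated with the Henderson–Hasselbach equation from compound pKa values, taking cytosolic pH 7.4 and DV pH 5.2 for CQR parasites. Experimental pKa came from titrating 10 mM drug in water with 0.1 M NaOH at room temperature, using second-derivative inflection points, three determinations averaged.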

Plasmodium falciparum [12] = test: Drug accumulation in digestive vacuole of chloroquine-sensitive Plasmodium falciparum assessed as vacuolar accumulation ratio at pH 5.6; type: ADME, organism-based
Procedure, shortened: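 Calculated, not measured: Henderson–Hasselbach equation with cytosolic pH 7.4 and digestive vacuole pH 5.6 (CQS), using experimental pKa values.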

Plasmodium falciparum [13] = test: Antimalarial activity against chloroquine-sensitive Plasmodium falciparum NF54 by [3H]hypoxanthine uptake; type: functional, organism-based
Plasmodium falciparum [14] = test: Selectivity for chloroquine-resistant Plasmodium falciparum K1 over chloroquine-sensitive Plasmodium falciparum NF54 as IC50 ratio by [3H]hypoxanthine uptake; type: functional
Plasmodium falciparum [15] = test: Antimalarial activity against chloroquine-resistant Plasmodium falciparum K1 by [3H]hypoxanthine uptake; type: functional, organism-based

SMILES | IC50 (Plasmodium falciparum [1]) [µM] | IC50 (Plasmodium falciparum [2]) [µM] | Ratio IC50 (Plasmodium falciparum [3]) | IC50 (Plasmodium falciparum [4]) [µM] | IC50 (Plasmodium falciparum [5]) [µM] | Ratio IC50 (Plasmodium falciparum [6]) | Ratio IC50 (Plasmodium falciparum [7]) | Ka [8] | logKA [8] | IC50 [9] [µM] | IC50 [10] [µM] | Activity (Plasmodium falciparum [11]) | Activity (Plasmodium falciparum [12]) | IC50 (Plasmodium falciparum [13]) [µM] | Ratio IC50 (Plasmodium falciparum [14]) | IC50 (Plasmodium falciparum [15]) [µM]
CCN(CC)CCCCCCNc1ccnc2cc(Cl)ccc12 | 0.097 | 0.085 | 0.876 | 0.016 | 0.102 | 6.38 | 11.2 |  |  |  |  |  |  |  |  | 
CCN(CC)CCCCCSc1ccnc2cc(Cl)ccc12 | 2.33 | 1.08 | 0.464 | 1.61 | 0.814 | 0.506 |  |  |  |  |  |  |  |  |  | 
CCN(CC)CCCCNc1ccnc2cc(Cl)ccc12 | 0.012 | 0.199 | 16.6 | 0.049 | 0.181 | 3.69 | 10.2 | 1.65 ×10⁵ /M | 5.2 | 24 | 12 | 23000 | 3700 |  |  | 
CCN(CC)CCCOc1ccnc2cc(Cl)ccc12 | 5.1 | 2.8 | 0.549 | 2.34 | 2.33 | 0.996 |  |  |  |  |  |  |  |  |  | 
CCN(CC)CCCCCNc1ccnc2cc(Cl)ccc12 | 0.029 | 0.357 | 12.3 | 0.066 | 0.509 | 7.17 | 9.67 |  |  |  |  |  |  |  |  | 
CCN(CC)CCSc1ccnc2cc(Cl)ccc12 | 9.53 | 5.5 | 0.577 | 5.74 | 6.02 | 1.04 |  |  |  |  |  |  |  |  |  | 
CCN(CC)CCNc1ccnc2cc(Cl)ccc12 | 0.013 | 0.026 | 2 | 0.013 | 0.03 | 2.3 | 0.714 |  |  |  |  |  |  | 0.021 | 2.33 | 
CCN(CC)CCCCCOc1ccnc2cc(Cl)ccc12 | 1.87 | 1.01 | 0.54 | 1.49 | 0.93 | 0.624 |  |  |  |  |  |  |  |  |  | 
CCN(CC)CCCCOc1ccnc2cc(Cl)ccc12 | 2.92 | 1.18 | 0.404 | 1.66 | 1.1 | 0.663 |  | 8.82 ×10⁴ /M | 5 | > 1000 | > 1000 | 190 | 67 |  |  | 
CCNCCCCNc1ccnc2cc(Cl)ccc12 | 0.018 | 0.649 | 36.1 | 0.026 | 0.854 | 32.8 |  |  |  |  |  |  |  |  |  | 
CCN(CC)CCCC(CCCN(CC)CC)Oc1ccnc2cc(Cl)ccc12 | 0.094 | 0.409 | 4.35 | 0.074 | 0.352 | 4.75 |  | 3.47 ×10⁴ /M | 4.5 | 199 | 687 | 79000 | 5000 |  |  | 
CCN(CC)CCCSc1ccnc2cc(Cl)ccc12 | 5.6 | 2.66 | 0.475 | 3.46 | 1.61 | 0.465 |  |  |  |  |  |  |  |  |  | 
CCN(CC)CCCCC(CCCCN(CC)CC)Oc1ccnc2cc(Cl)ccc12 | 0.073 | 0.316 | 4.31 | 0.045 | 0.604 | 13.4 |  |  |  |  |  |  |  |  |  | 
CCNCCNc1ccnc2cc(Cl)ccc12 | 0.012 | 0.081 | 6.75 | 0.012 | 0.089 | 7.42 |  |  |  |  |  |  |  | 0.021 | 1.25 | 0.133
CCN(CC)CCCC(C)Nc1ccnc2cc(Cl)ccc12 (stereo unspecified) [CHLOROQUINE] |  |  |  |  |  |  |  |  |  | 35 | 16 | 23000 | 3700 |  |  | 
CCN(CC)CCOc1ccnc2cc(Cl)ccc12 | 5.8 | 4.57 | 0.788 | 5.29 | 5.08 | 0.96 |  |  |  |  |  |  |  |  |  | 
CCNCCCNc1ccnc2cc(Cl)ccc12 | 0.007 | 0.115 | 16.4 | 0.02 | 0.085 | 4.25 |  |  |  |  |  |  |  | 0.015 | 24.3 | 0.365
CCNCCCCCNc1ccnc2cc(Cl)ccc12 | 0.021 | 0.786 | 37.4 | 0.062 | 1.27 | 20.5 |  |  |  |  |  |  |  |  |  | 
CCN(CC)CCCCCCSc1ccnc2cc(Cl)ccc12 | 6.02 | 4.11 | 0.683 | 4.45 | 3.3 | 0.742 |  |  |  |  |  |  |  |  |  | 
CCN(CC)CCCCCCOc1ccnc2cc(Cl)ccc12 | 3.06 | 4.16 | 1.36 | 2.27 | 1.19 | 0.524 |  |  |  |  |  |  |  |  |  | 
CCN(CC)CC(CN(CC)CC)Oc1ccnc2cc(Cl)ccc12 | 1.49 | 1.29 | 0.866 | 2.25 | 3.83 | 1.7 |  |  |  |  |  |  |  |  |  | 
CCNCCCCCCNc1ccnc2cc(Cl)ccc12 | 0.019 | 0.982 | 31.3 | 0.052 | 0.987 | 10 |  |  |  |  |  |  |  |  |  | 
CCN(CC)CCCCSc1ccnc2cc(Cl)ccc12 | 7.39 | 4.44 | 0.601 | 5.63 | 3.5 | 0.622 |  | 8.22 ×10⁴ /M | 4.9 | 216 | 155 | 170 | 64 |  |  | 
CCN(CC)CCCNc1ccnc2cc(Cl)ccc12 |  | 0.026 | 4.33 | 0.007 | 0.029 | 4.14 | 1.2 |  |  |  |  |  |  | 0.018 | 3.33 | 0.06
